# An excerpt weighted towards active compounds, which were near 2.8% of everything screened.
# MC4R barr agon – MC4R agonists recruiting beta-arrestin, primary screen, cell-based, luminescence, agonist arm of biased-ligand search | Melanocortin receptor 4 (Homo sapiens), P32245 | U2OS MC4R beta-arrestin complementation; percent of melanotan II response, DMSO zero | activation, % at 8.9 µM | 360,000 tested, 0.98% active | AID 540308, 2011;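 active means activation above a per-plate cutoff, the mean activation of sample wells on that plate plus 3 SD, cut at about 8% in these data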
# EBI2 block – EBI2 receptor antagonists, beta-arrestin recruitment, primary screen, cell-based, luminescence, 7a,25-OHC stimulation, uHTS; G-protein coupled receptor 183 (Homo sapiens), P32249; 7a,25-OHC stimulated; inhibition, % at 5 µM; 360,000 tested, 0.81% active; AID 651636, 2012; in the data active means inhibition above about 38%;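 further: enzyme fragment complementation signal reports receptor beta-arrestin coupling in cells; 0% = agonist plus DMSO wells and 100% = wells without agonist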
# MC4R antagonist – MC4R antagonists of cAMP signaling, primary screen, cell-based, TR-FRET, antagonist arm of biased-ligand search; AID 540295, 2011; MC4R-expressing cells, MTII-stimulated cAMP, LANCE TR-FRET; Melanocortin receptor 4 (Homo sapiens), P32245; inhibition, % at 6.5 µM; 360,000 tested, 0.48% active;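 active means inhibition above its plate's cutoff, the mean of tested wells on that plate plus 3 SD, cut at about 29% in these data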;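 further: 0% = Melanotan II alone and 100% = Melanotan II plus saturating MCL0020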
#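 material = U2OS cells stably expressing human melanocortin 4 receptor (MC4R) | also added = Melanotan II challenge | dosing = single nominal compound dose of 6.5 µM | detection = TR-FRET with Eu-cAMP and labeled anti-cAMP, 671 nm | replication = singlicate | timing = compound 30 min, challenge 1 h, detection 1 h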
# HTR2A ag – mouse Htr2a agonists via beta-arrestin recruitment, primary screen, cell-based, luminescence. AID 624169, 2012. activation, % at 7.6 µM. CHO-K1 mHTR2A beta-arrestin complementation; percent of 30 µM serotonin response. 360,000 tested, 0.66% active;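 active means activation above a run cutoff, the mean activation of all tested compounds plus 3 SD, cut at about 14% in these data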;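 further: 0% = plate median of compound wells and 100% = 30 µM serotonin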
# Target sequence (P35363 whole entry, looked up): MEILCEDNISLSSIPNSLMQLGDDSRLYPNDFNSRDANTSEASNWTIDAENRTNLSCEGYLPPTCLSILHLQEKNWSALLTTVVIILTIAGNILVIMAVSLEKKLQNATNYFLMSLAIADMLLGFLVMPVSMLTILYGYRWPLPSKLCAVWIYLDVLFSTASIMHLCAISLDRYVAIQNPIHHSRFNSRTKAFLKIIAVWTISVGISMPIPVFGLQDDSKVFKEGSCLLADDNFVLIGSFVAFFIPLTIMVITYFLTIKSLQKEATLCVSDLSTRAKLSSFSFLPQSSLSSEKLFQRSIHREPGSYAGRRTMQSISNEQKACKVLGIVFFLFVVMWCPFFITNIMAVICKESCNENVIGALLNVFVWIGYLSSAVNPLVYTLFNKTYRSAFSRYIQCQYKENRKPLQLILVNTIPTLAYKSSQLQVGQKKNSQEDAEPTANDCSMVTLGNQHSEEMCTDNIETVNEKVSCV
# MC4R barr conf – MC4R beta-arrestin agonists, retest, confirmation, cell-based, luminescence, U2OS. shares compounds with MC4R barr agon. U2OS MC4R beta-arrestin recruitment; scaled DMSO 0%, Melanotan II 100%. activation, % at 8.9 µM. 2,400 tested, 31% active;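 active means mean activation across replicates above the hit cutoff set in the earlier primary screen, cut at about 8% in these data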
# MOR DOR agonist – agonists of MOR-DOR heterodimerization, counter-screen for MC4R biased agonist project, cell-based, luminescence; activation, % at 9.2 µM; 2,400 tested, 5.8% active; AID 602194, 2012; shares compounds with MC4R barr agon; U2OS PathHunter beta-arrestin, beta-gal luminescence; percent of deltorphin B response, DMSO zero;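 active means mean activation across replicates exceeds the hit threshold derived in the earlier primary screen, cut at about 18% in these data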;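 further: 100% = deltorphin B at 0.9 µM final and 0% = DMSO alone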
# * = called active by the depositor; / = not tested or not shown.
SMILES,MC4R barr agon,EBI2 block,MC4R antagonist,HTR2A ag,MC4R barr conf,MOR DOR agonist
COc1cc(/C=N/OCC(=O)Nc2ccc(OC(F)F)cc2)ccc1OCc1ccccc1,5,3,-15,-6,/,/
CC1(C)CC(=O)C=C(c2ccc(-c3cccc(C(N)=O)c3)cc2)C1=O,0,-1,1,-4,/,/
COc1ccc2cc(-c3cc(C(=O)OCC(=O)Nc4c(C)n(C)n(-c5ccccc5)c4=O)c4ccccc4n3)ccc2c1,21*,-13,0,4,5,3
Oc1ccc(Nc2ncnc3scc(-c4ccccc4)c23)cc1,12*,13,4,4,8,6
Cc1ccsc1C(=O)Nc1ccc(OCc2ccccc2)cc1,9.7*,3,15,2,0,3
COc1ccc(NC(=O)C2(C)CCN2C(=O)c2ccc(C(C)(C)C)cc2)cc1OC (stereo not given),2,-4,5,14,/,/
Cc1ccccc1OCc1nc(-c2ccc(NC(=O)c3cccs3)cc2)no1,16*,15,14,-4,6,5
CC(=O)NC(=S)Nc1ccc(NC(=O)COc2ccc(Cl)cc2Cl)cc1,31*,-7,0,-5,4,8
O=C(NCc1ccc(-c2csnn2)cc1)c1cc(Cl)cc(Cl)c1,13*,5,2,-1,2,4
Cc1nn(-c2nc3ccccc3s2)c(C)c1Oc1ccccc1O,22*,11,2,4,0,5
CNS(=O)(=O)c1cccc(C(=O)OCC(=O)Nc2ccc(-c3nc4ccc(C)cc4s3)cc2)c1,16*,4,7,0,7,6
COc1ccc(-c2ccc3c(c2)C2CC3CCN2)cc1 (stereo not given),0,-7,-7,-4,/,/
Cc1ccc(CCNS(=O)(=O)c2cc3c(cc2C)NC(=O)CO3)cc1,1,-2,24,-10,/,/
COc1ccc(-c2cnc3c(NC(C)=O)cc(-c4ccsc4)cn23)cc1OC,11*,15,5,4,15*,4
O=S(=O)(NCc1cccnc1)c1ccc2ccccc2c1,-2,-2,1,-6,/,/
CC(C(=O)NCc1ccccc1)n1c(-c2ccc3c(c2)CCO3)nc2ccccc21 (stereo not given),/,11,/,-1,/,/
COc1ccc(C(=O)c2coc3c2C(=O)C(=O)c2ccccc2-3)cc1,17*,8,-3,-1,4,6
COc1ccc(-c2nc(C#N)c(NCc3ccccc3Cl)o2)cc1OC,13*,9,-12,0,8,5
S=C(Nc1ccccc1Cl)N(Cc1ccccc1)Cc1ccccn1,0,4,19,-6,/,/
O=C(Nc1cc(S(=O)(=O)Nc2ccc(Cl)cc2)ccc1O)c1ccc(S(=O)(=O)N2CCCCCC2)cc1,7,10,18,4,/,/
CCOc1ccc(OCCSc2nc(C)cc(=O)[nH]2)cc1,-1,3,3,-3,/,/
N#C/C(=C/c1cn(-c2ccccc2)nc1-c1cccc(S(=O)(=O)N2CCCC2)c1)C(=O)NCc1ccco1,0,41,25,2,/,/
C=CCC[C@@H](Cc1ccc(F)cc1)C(=O)OC[C@@H](Cc1c[nH]c2ccccc12)NC(=O)[C@H](CC=C)CC(=O)N[C@H](CO)Cc1ccccc1,10*,9,15,6,5,5
COCCNc1nnc(SC(C)C(=O)Nc2ccc(-c3nc4ccc(C)cc4s3)cc2)s1 (stereo not given),15*,0,12,14,7,5
Cc1ccccc1N/C(SCc1cccc(Br)c1)=C(/C#N)C(N)=O,23*,7,11,1,2,9
CCCNC(=O)C1(C)CCN(C(=O)c2cc(C(C)(C)C)nn2C)C1 (stereo not given),-1,-7,-2,0,/,/
Cc1ccc(S(=O)(=O)N2CC(CO)=CCC2c2ccccc2)cc1 (stereo not given),/,-3,/,-3,/,/
